# Results reported in publication PMC10527240 (International journal of biological macromolecules, 2023).
# Assays:
# HRPT cells = assay: Palmitate-induced lipoapoptosis by TUNEL in HRPT cells; type: cell-based, human; details: for Effect on palmitate-induced lipoapoptosis: drug 5 μM, 2 hr, then palmitate 100 μM, 16 hr
# Procedure, shortened: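 Immortalized human kidney proximal tubule cells were grown to near confluence on glass coverslips. They were preincubated with test compound (5 μM, 2 hr, 37°C), then albumin-complexed palmitate was added (100 μM, 16 hr, 37°C). Fixed cells were scored by TUNEL under fluorescence microscopy at 400X by blinded operators, ten random fields, one experiment. Mean ± SD; ANOVA.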
# human FATP2 = human FATP2 (Homo sapiens, UniProt O14975); assay: BODIPY-C16 FA uptake in HRPT cells stably expressing human FATP2; type: cell-based
"IC50 (HRPT cells; read-out: IC50 for palmitate-induced apoptosis, compound 2 hr 37° C, then palmitate 100 μM, 16 hr) [nM]",IC50 (human FATP2) [nM],Compound,Effect on palmitate-induced lipoapoptosis (HRPT cells)
,,Grassofermata,increased apoptosis
600,,Cc1ccc2c(c1)C1(NN=C(c3ccccc3)S1)C(=O)N2 (centres unmarked) [Compound 1],protective
,> 500000,CCCCCc1cccc(CC(=O)O)c1 [PBI-4050],
,,O=C1Nc2ccc(Br)cc2C12NN=C(c1ccccc1)S2 (centres unmarked) [Lipofermata],protective
